# A selection: hits, their analogues and other compounds. The true share with any hit is near 4.9%.
# STAT3 inh: reduces IL-6 driven STAT3 reporter signal; U3A cells, IL-6 STAT3-luciferase reporter, luminescence; host cell line lacks STAT1; 190,000 compounds, 0.89% hits; inhibition, % at 5.5 µM; AID 862;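 active = inhibition above the mean inhibition across all screened compounds plus 3 SD, cut at about 44% in these data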
# STAT1 act: activators of IFN-gamma induced STAT1 signaling. NIH 3T3 STAT1-luciferase reporter, luminescence; 100% = IFN-gamma alone, no compound. activation (% of control), % at 5.5 µM. 200,000 compounds, 2.6% hits. AID 932;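 active = activation above the screen-wide mean activation plus 3 SD, cut at about 130% in these data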
# STAT1 inh: inhibitors of IFN-gamma induced STAT1 signaling. inhibition, % at 5.5 µM. 200,000 compounds, 0.35% hits. NIH 3T3 STAT1-luciferase reporter, luminescence;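 active = inhibition above a set limit, the mean inhibition across all tested compounds plus 3 SD, cut at about 34% in these data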
# APP 5'UTR act: activates APP 5'UTR luciferase reporter; SH-SY5Y APP 5'UTR luciferase reporter, luminescence; zero percent = DMSO vehicle wells; activation, % at 2 µM; 190,000 compounds, 1% hits; AID 1276;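 active = activation above a set limit, based on mean plus 3 SD of controls, cut at about 140% in these data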
# STAT3 act: activators of IL-6 induced STAT3 signaling. U3A cells, IL-6 STAT3-luciferase reporter, luminescence; 100% = signal with IL-6 EC80 alone. activation (% of control), % at 5.6 µM. AID 871. 190,000 compounds, 0.91% hits;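 active = activation above the screen-wide mean of compound activation plus 3 SD, cut at about 130% in these data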
#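 Material: STAT3-luciferase reporter U3A cells. Controls: IL-6-treated wells, 100% activation. Read-out: % activation versus median of IL-6-stimulated wells. Probe or stimulus: IL-6 stimulus at 33 ng/mL final. Timing: compound 1 h, then IL-6 6 h at 37 °C. Signal: reporter luminescence signal.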
# NF-kB expr up: compounds increasing NF-kB expression in human neuronal cells | AID 1239 | fold change at 12.5 µM | 190,000 compounds, 1.6% hits | NF-kB reporter expression; stronger effect = higher value; in the data active = fold change above about 3.3
# STAT1 act conf: STAT1 activation, confirmation assay. 1,200 compounds, 97% hits. activation (% of control), % at 5.7 µM. NIH 3T3 STAT1-luciferase reporter, IFN-gamma potentiation, luminescence; 100% = IFN-gamma EC80 alone, no compound. AID 1262. shares compounds with STAT1 act;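 active = activation above a set limit carried over from the earlier primary STAT1 screen, cut at about 140% in these data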
# NFkB act: counter-screen for STAT1 activators: NF-kappaB activation; shares compounds with STAT1 act; HEK293T NF-kB luciferase reporter, TNF-alpha stimulated, luminescence; 100% = TNF-alpha with vehicle only; activation (% of control), % at 5.7 µM; 1,200 compounds, 43% hits; AID 1306;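 active = activation above the mean of solvent-only control wells plus 3 SD, set per campaign, cut at about 130% in these data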;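 also: TNF-alpha given at a submaximal dose yielding about 80% of full reporter signal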
# STAT3 act STAT1c: activates human STAT3, counter-screen to STAT1 activators | shares compounds with STAT1 act | AID 1316 | activation (% of control), % at 5.7 µM | U3A cells STAT3-luciferase reporter, IL-6, luminescence; cells lack STAT1; 100 = IL-6 alone, no compound effect | 1,200 compounds, 46% hits;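 active = activation above the solvent-only control well mean plus 3 SD, set per plate batch, cut at about 110% in these data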;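 also: higher means more STAT3 reporter activation so hits are non-selective activators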
# A number is an active result; n = inactive; x = no result shown.
SMILES,STAT3 inh,STAT1 act,STAT1 inh,APP 5'UTR act,STAT3 act,NF-kB expr up,STAT1 act conf,NFkB act,STAT3 act STAT1c
Cc1ccc2c(c1)C(=NC1CCCCC1)c1cc3ccccc3nc1-2,n,191.5,n,178.5,n,5.27,208.2,n,149.8
O=C(N/N=C/c1ccc(Br)cc1)c1ccc(Br)o1,n,158.6,n,n,n,3.52,189.9,137.0,113.3
CCc1ccc(Nc2ncc3c(n2)CC(C)CC3=O)cc1 (configuration not stated),n,151.3,n,173.1,n,3.53,198.2,n,n
CC12CCC(C(=O)Nc3cc(Cl)ccc3Cl)(C/C1=N\O)C2(C)C (configuration not stated),n,n,n,n,n,n,x,x,x
O=c1c2ccccc2cnn1-c1ccc(Br)cc1,n,152.0,n,n,n,6.36,214.1,141.8,140.8
CCCN1CCN(CCCNC(=O)CCn2nc(-c3ccccc3)ccc2=O)CC1,n,n,n,n,n,n,x,x,x
CC(NCC1(N2CCOCC2)CCCCC1)C(=O)Nc1ccc(Cl)cc1Cl (configuration not stated),n,n,n,n,n,n,x,x,x
N=C(CC1CC(=O)NC(=O)C1)C1=C(O)CCCC1=O,n,n,n,n,n,n,x,x,x
COc1ccc(C(=O)c2nccc3ccccc23)cc1,n,n,n,n,n,n,x,x,x
CCn1c(SCC(=O)N/N=C/c2c[nH]c3ccccc23)nnc1-c1ccc(Cl)cc1,n,n,n,n,n,n,x,x,x
CCc1ccc(NC(=O)C(C)OC(=O)c2cccc(S(=O)(=O)N3CCc4ccccc4C3)c2)cc1 (configuration not stated),n,n,n,n,n,n,x,x,x
O=C(CCCc1ccccc1)N1CCc2ccccc21,n,180,n,n,n,7.7,221,137,115
O=C(Cc1ccccc1)Nc1ccc(SC(F)F)cc1,n,n,n,n,n,n,x,x,x
COc1ccc(/C=C(/NC(=O)c2cccc([N+](=O)[O-])c2)C(=O)O)cc1,n,n,n,n,n,n,x,x,x
CCOc1cccc(-c2nc3cc(C)ccc3o2)c1,n,151.9,n,n,n,n,159.5,n,128.5
C=CCNC(=O)c1cc(-c2ccc(Br)cc2)on1,n,160,n,n,n,n,171,n,n
Cc1ccc(Nc2ncnc3c2oc2ccccc23)cc1,n,171,n,152,n,5.4,231,155,117
O=[N+]([O-])c1cc(S(=O)(=O)C(F)(F)F)ccc1Sc1nc2ccccc2s1,n,n,n,n,n,n,x,x,x
COc1cccc(-c2noc(-c3cccnc3)n2)c1,n,159,n,n,n,5.5,188,n,121
O=C(/C=C/c1ccco1)Nc1ccccn1,n,152.0,n,n,n,n,177.1,n,n
O=C(C[n+]1cccc(CO)c1)Nc1nc2ccccc2s1,n,n,n,n,n,n,x,x,x
Brc1ccc(-c2nnc(-c3ccccc3Br)o2)cc1,n,164,n,169,n,n,216,138,n
O=C(Nc1nc2c(s1)CCc1ccccc1-2)c1cccs1,n,n,n,n,n,n,x,x,x
CN(C)c1ccc(/C=N/NC(=S)NCc2ccco2)cc1,n,n,n,n,n,n,x,x,x
Cc1coc2c1C(=O)C(=O)c1c-2ccc2c1CCCC2(C)C,x,n,n,n,x,n,x,x,x
COc1cc(NC(=O)c2ccc([N+](=O)[O-])cc2)ccc1NC(=O)C(C)C,n,n,n,n,n,n,x,x,x
Clc1ccc(-c2nnc(-c3ccccc3Cl)o2)cc1,n,161,n,202,n,5.3,218,n,n
CCOC(=O)CSc1nc2cc(OC)ccc2cc1C#N,n,168.1,n,172.7,n,8.11,258.5,144.7,111.8
